A selection: hits, their analogues and other compounds. The true share with any hit is near 2.9%.
Hck-Nef inh: inhibitors of Nef-activated human Hck kinase, primary screen, biochemical, Z-Lyte FRET, 384-well, Hck-YEEI; Recombinant Hck-YEEI plus Nef, Z-Lyte FRET kinase assay; 0.68% of 220,000 active; inhibition, % at 20 µM; AID 463187, 2010; Tyrosine-protein kinase HCK (Homo sapiens), P08631;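 active = Hck-Nef kinase inhibition above about 50%, limit read from the data; inactive = inhibition below that limit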;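 note: 0% = DMSO with Hck plus Nef and 100% = Hck alone without Nef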
Target sequence (P08631 whole entry, looked up): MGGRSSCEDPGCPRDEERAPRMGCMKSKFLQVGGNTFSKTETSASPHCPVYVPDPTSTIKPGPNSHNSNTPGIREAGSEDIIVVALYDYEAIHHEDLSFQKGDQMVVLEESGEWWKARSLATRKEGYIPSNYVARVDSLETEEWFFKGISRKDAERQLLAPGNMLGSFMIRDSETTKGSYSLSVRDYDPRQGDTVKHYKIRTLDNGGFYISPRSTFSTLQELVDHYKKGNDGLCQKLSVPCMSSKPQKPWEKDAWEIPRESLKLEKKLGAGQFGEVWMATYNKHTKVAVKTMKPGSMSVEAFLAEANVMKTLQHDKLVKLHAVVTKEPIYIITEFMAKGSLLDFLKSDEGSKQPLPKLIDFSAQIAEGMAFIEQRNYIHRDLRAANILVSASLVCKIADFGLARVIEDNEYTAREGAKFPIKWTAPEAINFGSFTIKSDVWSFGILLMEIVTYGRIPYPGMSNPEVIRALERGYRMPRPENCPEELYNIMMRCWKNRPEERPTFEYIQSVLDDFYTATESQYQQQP
RBBP9 inhibitor: human RBBP9 inhibitors, primary screen, biochemical, fluorescence polarization, FP-Rh probe, HTS; AID 1515, 2009; recombinant RBBP9; Serine hydrolase RBBP9 (Homo sapiens), O75884; inhibition, % at 7.94 µM; 0.2% of 220,000 active;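 active = inhibition above the campaign mean of all tested compounds plus 3 SD, cut at about 14% in these data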;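 note: plate controls were DMSO wells with RBBP9 for no effect and wells lacking RBBP9 protein for full effect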
Target sequence (O75884 whole entry, looked up): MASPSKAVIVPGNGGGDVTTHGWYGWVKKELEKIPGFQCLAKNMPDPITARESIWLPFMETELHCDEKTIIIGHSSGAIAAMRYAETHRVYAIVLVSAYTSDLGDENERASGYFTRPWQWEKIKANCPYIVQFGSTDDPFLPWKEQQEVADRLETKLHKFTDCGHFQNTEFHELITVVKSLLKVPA
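Assay system: recombinant human RBBP9; Reagent: Serine-hydrolase probe FP-Rh, 375 nM pre-mixing; Doses: 7.94 µM single dose, 0.794% DMSO; Incubation: 30 min then 45 min, 25 °C; Detection: fluorescence polarization (mP), excitation 525 nm, emission 598 nm; Evaluation: percent inhibition from mP, scaled between DMSO and no-protein wells.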
RanGTP-Imp inh: inhibitors of RanGTP-importin-beta interaction, primary screen, biochemical, FRET, CFP-Ran, YFP-importin-beta, homogeneous; 1.1% of 300,000 active; AID 2216, 2009; inhibition, % (concentration not given with the values); Ran GTPase (GTP-bound) - importin-beta complex; cell-free CFP-Ran/YFP-importin-beta FRET ratio;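 active = more than half of the replicate wells show a fall in the fluorescence ratio signal beyond about 16%, limit read from the data, passing the limit was not always enough; inconclusive = exactly half of the replicate wells pass the set limit; inactive = fewer than half of replicates pass the limit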;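 note: 0% = DMSO wells and 100% = Ran loaded with GDP instead of GTP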
Runt-CBFb FRET: inhibitors of RUNX1 Runt–CBFb binding, primary screen, biochemical, FRET, Cerulean-Runt, Venus-CBFb, uHTS; Runt-related transcription factor 1 (Homo sapiens) + Core-binding factor subunit beta …; Cerulean-Runt/Venus-CBFb FRET ratio 530/480, 1 h; inhibition, % at 20 µM; 0.46% of 220,000 active; AID 1496, 2009;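 active = inhibition over about 50% at 20 µM in the single-dose screen, limit read from the data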;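 note: 0% = DMSO wells and 100% = excess unlabeled CBFb competitor control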
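Assay system: Cerulean-Runt domain / Medium: Tris 50 mM pH 7.5, KCl, K2SO4, 0.01% BSA / Timing: protein complex preformed 1 h, compound exposure 1 h, room temperature, dark / Measured by: FRET, excitation 422 nm, emission at 530 and 480 nm / Evaluation: loss of energy transfer signal / Control set: 5 µM unlabeled CBFb as full-inhibition high control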
M18AAP inhibitor: PfM18AAP inhibitors, malaria aminopeptidase, primary screen, biochemical, QFRET, recombinant enzyme. M18 aspartyl aminopeptidase (Plasmodium falciparum 3D7). H-Glu-NHMec fluorogenic cleavage. inhibition, % at 7.35 µM. 1.2% of 290,000 active;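 active = inhibition above the campaign mean inhibition over all tested compounds plus 3 SD, cut at about 28% in these data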;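 note: 0% = plate median of test compound wells and 100% = 2 mM ZnCl2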
Runt-SMMHC FRET: inhibitors of RUNX1 Runt–CBFb-SMMHC binding, primary screen, biochemical, FRET, Cerulean-Runt, Venus-CBFb-SMMHC, uHTS; Runt-related transcription factor 1 (Homo sapiens) + Core-binding factor subunit beta …; Cerulean-Runt/Venus-CBFb-SMMHC FRET ratio 530/480, 1 h; inhibition, % at 20 µM; 0.74% of 220,000 active;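 active = mean inhibition across duplicate retests at 20 µM reaching about 50%, limit read from the data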;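 note: 0% = DMSO wells and 100% = wells with excess untagged CBFb-SMMHC; inhibitors lower the FRET ratio by blocking Runt binding to CBFb-SMMHC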
An asterisk follows results filed as active; ? = inconclusive; nt = no result given.

SMILES	Hck-Nef inh	RBBP9 inhibitor	RanGTP-Imp inh	Runt-CBFb FRET	M18AAP inhibitor	Runt-SMMHC FRET
O=c1oc2c(CN3CCCCC3)c(O)ccc2cc1-c1nc2ccccc2[nH]1	nt	nt	nt	18	nt	57*
O=C(NCCc1nc2ccccc2[nH]1)C1CCC(=O)N(CCc2cccc(F)c2)C1 (stereo unspecified)	nt	nt	7	nt	2	nt
CC(=O)Nc1cc2nc(C)n(Cc3ccc([N+](=O)[O-])cc3)c2nc1C	nt	nt	-1	nt	-1	nt
c1cncc(Nc2nc(-c3cccs3)cs2)c1	9	0	6	36	30*	34
C/C(Cc1nnn(-c2cc(C)on2)n1)=N\O	6	-6	1	-1	0	-2
CCCCN(CCCC)c1nc2ccccc2nc1C(C#N)C(=O)NCCCOC (stereo unspecified)	-2	-9	32*	3	0	26
COc1ccc(S(=O)(=O)N(CC(=O)NCc2ccco2)c2ccc(C)cc2)cc1OC	nt	nt	2	nt	-2	nt
CCC(C(=O)NCc1cccs1)n1nc(C)n2c(cc3occc32)c1=O (stereo unspecified)	nt	nt	5	nt	4	nt
CCOC(=O)C1CCCN(c2nc3c(C)cccn3c(=O)c2/C=C(\C#N)C(=O)NCc2ccco2)C1 (stereo unspecified)	8	0	-1	121*	1	4
COc1cc(/C=C2/SC(=Nc3ccc(O)cc3)NC2=O)cc(OC)c1O	32	-11	1	-4	33*	-51
Cc1ccc(/C=N/NC(=S)N2CCOCC2)cc1	6	-6	2	7	40*	6
CN1CCN(CC(=O)Nc2ccccc2C(F)(F)F)CC1	nt	nt	-1	nt	-2	nt
COc1ccc(C(=O)Nc2nnc(S(=O)(=O)N3CCOCC3)s2)cc1	nt	nt	-2	nt	4	nt
Oc1ccc(Nc2nc(N3CCCC3)c3ccccc3n2)cc1	0	-1	-3	27	-12	71*
CC1=NOC(=O)/C1=C/c1ccc(-c2ccc(Cl)cc2)o1	1	-4	nt	31	13	50
Cc1ccc(NC(=O)c2cc3ccccc3oc2=N)cc1	nt	nt	-6	nt	1	nt
Cc1cccn2c(=O)c(/C=C(\C#N)C(=O)NCc3ccco3)c(N3CCCCCC3)nc12	-3	3	-5	97*	-7	-8
Nc1ccccc1SSc1ccccc1N	-35	-11	-3	47	14	48
CCOC(=O)N1CCN(C(=O)c2cc(COc3c(F)cccc3F)on2)CC1	nt	nt	4	nt	2	nt
O=C(NCc1ccccn1)c1cn(-c2ccccc2)nc1-c1ccc(Cl)cc1	-1	-7	-1	-3	3	26
Cc1ccc2cc3c(NC(=O)c4ccco4)nn(C)c3nc2c1	16	-7	23*	17	12	27
O=S(=O)(NCC(c1ccc2c(c1)OCO2)N1CCN(c2ccccc2)CC1)c1ccccc1 (stereo unspecified)	nt	nt	0	nt	nt	nt
Cc1[nH]c2ccccc2c1/C=N/NC(N)=S	19	-3	-1	-1	11	-4
Fc1ccc(NC(=S)N2CCN(c3cccc(C(F)(F)F)c3)CC2)cc1	0	-1	27*	3	8	1
c1csc(CNc2ncnc3nc[nH]c23)c1	3	-8	2	4	-9	-4
SMILES	Hck-Nef inh	RBBP9 inhibitor	RanGTP-Imp inh	Runt-CBFb FRET	M18AAP inhibitor	Runt-SMMHC FRET
N#Cc1c(N)nc2c3c(sc(=N)c2c1N)NC(=O)CC3c1ccccc1 (stereo unspecified)	10	-1	119*	23	7	40
O=C(/C(=C(\O)c1ccccc1)c1nc2ccccc2[nH]1)c1ccccc1	25	-8	?	1	-8	2
COCCOC(=O)C(C#N)c1nc2ccccc2nc1N1CCCC1 (stereo unspecified)	1	-3	9	13	9	30
CCOc1ccc2nc(NCCCO)[nH]c2c1	-1	-10	-2	0	-10	-3
Cc1ccc(/C=C/C(=O)OCC(=O)N2CC(=O)Nc3ccccc32)o1	16	-11	1	4	-33	-1
COc1cc2c(cc1OC)CN(CC(O)c1ccccc1)CC2 (stereo unspecified)	nt	nt	27*	nt	17	nt
Cc1nnc(SCC(=O)Nc2sc3c(c2C(N)=O)CCCC3)[nH]c1=O	1	-7	0	-3	29*	-4
Nc1cccc2c1C(=O)N(CCOc1ccccc1F)C2=O	nt	nt	42*	nt	-4	nt
CCN(C(=O)c1cc2c(=O)n3ccccc3nc2n1CCCOC)C1CCCCC1	nt	nt	2	nt	9	nt
CCCn1nc(NC(=O)COC)c2cc3cccc(C)c3nc21	nt	nt	38*	nt	4	nt
O=C(Nc1nccs1)c1ccccc1N=Cc1ccccc1	5	1	7	19	-1	58*
Cc1cccc(NNC(=S)Nc2c(C)cccc2C)c1	nt	nt	-2	nt	30*	nt
OC1CCCN(Cc2ccc3ccc4cccc5ccc2c3c45)C1 (stereo unspecified)	3	-7	41*	nt	0	9
O=C(Cc1ccccc1)Nc1ncccc1Cl	nt	nt	0	nt	nt	nt
CCOc1ccc(C(=O)COC(=O)c2cccc(-n3cnnn3)c2)cc1	nt	nt	-4	nt	3	nt
O=C(O[C@@H]1Cc2c(O)cc(O)cc2O[C@@H]1c1cc(O)c(O)c(O)c1)c1cc(O)c(O)c(O)c1	nt	-6	4	41	64*	17
CCOC(=O)C1(C)C=C(Nc2ccc(O)cc2)C(=O)N1c1ccc(O)cc1 (stereo unspecified)	9	5	-6	6	34*	0
CC(=O)c1cc(CC(=O)N2CCc3c([nH]c4ccccc34)C2c2ccccn2)cs1 (stereo unspecified)	21	-8	1	nt	-1	nt
CCOc1ccc(CNc2ccc3c(c2)ncn3C(C)(C)C)cc1	nt	nt	19*	nt	6	nt
S=c1[nH]nc(Cc2ccccc2)n1-c1ccccc1	1	-7	2	4	16	13
COc1ccc(C2C(C#N)=C(N)Oc3cc(O)ccc32)cc1OC (stereo unspecified)	4	-8	56*	10	1	42
CC(=O)Oc1ccc(OC(C)=O)c2c1CC(C)=C(C)C2	18	-9	-3	-1	-4	0
CCOC(=O)CSc1nnc(-c2cc(OC)c(OC)c(OC)c2)o1	16	1	3	0	-3	-1
Cc1cccc2c1-c1sc(C(=O)Nc3nccs3)cc1CO2	11	-7	22*	-20	11	25
COc1cc(/C=C/C(=O)N2C(=O)c3cccc(N)c3C2=O)cc(OC)c1OC	2	-10	?	-26	7	33
Fc1ccc(CSc2ncnc3scc(-c4ccccc4)c23)cc1	2	-8	-1	0	-3	-1
